Source: ChEMBL document CHEMBL1138275, “Activity of sulfonium bisphosphonates on tumor cell lines” (J Med Chem, 2007)

What was measured:
NCI-H460 = assay: Growth inhibition of human NCI-H460 cells after 4 days by MTT assay; type: functional, cell-based; conditions: NCI-H460, 96 h
Procedure, shortened: (§1)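 Cell lines from NCI, grown in RPMI-1640 with 2 mM L-glutamine and 10% FBS at 37 °C, 5% CO2, 100% humidity. Aqueous 0.01 M stocks, half-log serial dilutions in medium, typically 316 µM to 10 nM. 5000 cells/well exposed 4 days. MTT added for 2 h, detergent lysis, overnight dark at room temperature, A600 read. IC50 from rectangular hyperbolic fit of percent inhibition.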

MCF7 = assay: Growth inhibition of human MCF7 cells after 4 days by MTT assay; type: functional, cell-based; conditions: MCF7, 96 h
[1] = target: T1, Farnesyl pyrophosphate synthase (Homo sapiens, UniProt P14324); assay: Inhibition of human FPPS; conditions: read-out: IC50
T1 sequence (P14324 whole entry): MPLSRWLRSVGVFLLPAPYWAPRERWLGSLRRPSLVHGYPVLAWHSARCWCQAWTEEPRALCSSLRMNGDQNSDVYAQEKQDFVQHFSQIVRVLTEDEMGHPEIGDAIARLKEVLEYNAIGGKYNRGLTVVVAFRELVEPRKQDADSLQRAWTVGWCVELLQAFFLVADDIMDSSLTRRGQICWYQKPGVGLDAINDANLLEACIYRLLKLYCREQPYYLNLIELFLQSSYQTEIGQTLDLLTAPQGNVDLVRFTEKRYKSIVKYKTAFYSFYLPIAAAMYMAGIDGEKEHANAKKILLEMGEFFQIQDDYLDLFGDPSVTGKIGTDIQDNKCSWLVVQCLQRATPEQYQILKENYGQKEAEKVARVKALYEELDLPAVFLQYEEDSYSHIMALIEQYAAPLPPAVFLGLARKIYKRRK

SF-268 = assay: Growth inhibition of human SF268 cells after 4 days by MTT assay; type: functional, cell-based; conditions: SF-268, 96 h; procedure, shortened: as §1

SMILES | IC50 (NCI-H460; read-out: IC50) [µM] | IC50 (MCF7; read-out: IC50) [µM] | IC50 [1] [µM] | IC50 (SF-268; read-out: IC50) [µM] | IC50 (NCI-H460; read-out: pIC50 (converted)) [µM] | IC50 (MCF7; read-out: pIC50 (converted)) [µM] | IC50 (SF-268; read-out: pIC50 (converted)) [µM]
CCCCC[S+](C)CC(P(=O)([O-])O)P(=O)(O)O (configuration not stated) | 128 | 224 | 1.08 | 189 |  |  | 
C[S+](CCCCc1ccccc1)CC(P(=O)([O-])O)P(=O)(O)O (configuration not stated) | 47.9 | 45.7 |  | 43.9 | 50.1 | 50.1 | 39.8
C[S+](CCCc1ccccc1)CC(O)(P(=O)([O-])O)P(=O)(O)O (configuration not stated) | 13.8 | 17.8 |  | 10.7 | 12.6 | 15.8 | 10
CCCCCCCCCCCC[S+](C)CC(P(=O)([O-])O)P(=O)(O)O (configuration not stated) | 0.21 |  |  | 0.29 | 0.2 |  | 0.316
CCCCCCCCCCCCCCCC[S+](C)CC(P(=O)([O-])O)P(=O)(O)O (configuration not stated) | 1.41 | 1.12 | 45.6 | 1.08 | 1.26 | 1 | 1
O=P([O-])(O)C(O)(CC[S+]1CCCCC1)P(=O)(O)O (configuration not stated) | 355 | 513 |  | 431 | 316 | 501 | 398
CCCCCCCCCCCCC[S+](C)CC(P(=O)([O-])O)P(=O)(O)O (configuration not stated) | 3.4 | 2.8 |  | 3.1 |  |  | 
O=P([O-])(O)C(O)(CC[S+]1CCCC1)P(=O)(O)O (configuration not stated) | 158 | 195 |  | 129 | 158 | 200 | 126
CCCCC[S+](C)CCC(O)(P(=O)([O-])O)P(=O)(O)O (configuration not stated) | 200 | 389 |  | 196 | 200 | 398 | 200
CCC[S+](C)CCC(O)(P(=O)([O-])O)P(=O)(O)O (configuration not stated) | 759 | 813 |  | 714 | 794 | 794 | 631
CCC[S+](C)CC(P(=O)([O-])O)P(=O)(O)O (configuration not stated) | 95.5 | 240 | 0.53 | 223 | 100 | 251 | 200
O=P([O-])(O)C(O)(C[S+]1CCCC1)P(=O)(O)O (configuration not stated) | 126 | 100 |  | 101 | 126 | 100 | 100
C[S+](CCCc1ccccc1)CCC(O)(P(=O)([O-])O)P(=O)(O)O (configuration not stated) | 66.1 | 105 |  | 65.9 | 63.1 | 100 | 63.1
O=P([O-])(O)C(O)(CC[S+]1CCC(c2ccccc2)C1)P(=O)(O)O (configuration not stated) | 245 | 339 |  | 264 | 251 | 316 | 251
CCCCCCCCCCC[S+](C)CC(P(=O)([O-])O)P(=O)(O)O (configuration not stated) | 3.7 | 14.2 |  | 3.7 |  |  | 
